Laboratory results taken from ChEMBL document CHEMBL4513216, “Probing the Open Global Health Chemical Diversity Library for Multistage-Active Starting Points for Next-Generation Antimalarials” (ACS Infect Dis, 2020).

Assay: Toxicity liver stage against HepG2, at 10uM
Format: cell-based
Set-up: test concentration 10 uM, cell line HepG2-A16-CD81EGFP
Conditions: human, HepG2-A16-CD81EGFP cells; read-out: INHIBITION
How it was run: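 Uninfected HepG2-A16-CD81EGFP cells, 3 × 10^3 per well, 1536-well, plated on prespotted compound at 10 μM final, parasite-free screening media added to match infected plates; puromycin 10 μM positive, DMSO 0.5% negative; run in parallel with 48 h PbLuc assay at 37 °C, 5% CO2; viability by CellTiter-Glo luminescence, normalized to controls.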

SMILES | cytotoxicity at 10 µM [%]
Cn1ncc2c1CCCN(C(=O)C1CCCC1)C2 | 4.13
Cc1ccc(-c2noc([C@@H]3C[C@H](NC(=O)NC(C)C)CN3C)n2)cc1 | 3.31
O=C(O)CN1CCC(c2ccccc2)C1 (stereo unspecified) | 1.67
CN(CC(=O)N1CCc2[nH]c3ccccc3c2C1)CC1OCCO1 | -1.63
O=c1c(NCCNCCO)c(N2CCN(c3ccc(F)cc3)CC2)c1=O | -5.46
CC(C)C(=O)Nc1ccc(Oc2ccc3c(c2)OCO3)nc1 | -12.4
Cc1nc(C(=O)N2CCN(S(C)(=O)=O)CC2)c(-c2ccccc2Cl)s1 | 4.37
Cn1cccc1C(O)CNC(=O)c1ccc(F)c(F)c1 (stereo unspecified) | -1.29
Cc1oc(-c2nc(C#N)c(NCC(C)C)o2)cc1S(=O)(=O)N1CCCC1 | 13.1
O=c1cc2c(nn1CN1CCN(c3cccc(Cl)c3)CC1)CCC2 | -3.19
CCn1cc(Cl)c(C(=O)NCCOC)n1 | 7.05
CS(=O)(=O)Nc1ccn(Cc2cccc(Cl)c2)n1 | 8.66
CCn1cc(CCC(=O)NCc2csc(C3CC3)n2)c(C)n1 | -8.78
c1cc(C2CCN(c3cnccn3)CC2)ncn1 | 2.64
CC(C(=O)N1CCCCC1)n1nc(-c2cccs2)cc(N)c1=O (stereo unspecified) | 10.8
Cc1nc(C)n(CCNC(=O)C2(C)CC(c3ccccc3)=NO2)n1 (stereo unspecified) | 7.92
Cc1c(CCC(=O)N2CCCC2c2ccnc(N(C)C)c2)cnn1C (stereo unspecified) | 0.469
CCc1nnsc1C(=O)N(C)Cc1nnc2n1CCC2 | -0.862
CCOCC(=O)Nc1nccn1Cc1ccccc1Cl | -0.678
CCOc1nnc(CN2CCCC(c3nc4ccccc4[nH]3)C2)s1 (stereo unspecified) | 14.6
CN(CC(=O)Nc1cc(-n2nnnc2C2CC2)ccc1F)C1CCC1 | 8.83

SMILES | cytotoxicity at 10 µM [%]
Cc1csc(-c2cccc(NC(=O)N3CCOCC3)c2)n1 | -6.35
CS(=O)(=O)CCn1ccc(NC(=O)Cc2c[nH]c3ccccc23)n1 | 2
COCCS(=O)(=O)N(Cc1cscn1)c1ccccc1 | -3.3
O=C(NCCN1CCCCCC1=O)NCc1ccc(Cl)s1 | -1.08
CCc1noc(CN2CCCC2C(=O)OCc2ccccc2)n1 (stereo unspecified) | -1.57
O=C(c1ccc(-n2ccnn2)cc1)N(CC1CC1)c1cccnc1 | 22.5
O=C(NCc1ccccn1)NC1CCCN(c2ncccn2)C1 (stereo unspecified) | 6.21
COCCN(Cc1ccccc1)c1cc(C)ncn1 | 7.41
COc1cccc2c1N(Cc1noc(C(C)(C)C)n1)CCC2 | 10.9
O=C(NCCNc1ccc(C(F)(F)F)cn1)c1ccoc1 | -2
CC(C)(CNc1cn[nH]c(=O)c1Cl)c1ccc2c(c1)OCCO2 | 2
N#CCc1ccc(OCC(=O)NS(=O)(=O)c2cccs2)cc1 | 13.6
CC(CNC(=O)NCc1ccco1)CC1(C)OCCO1 (stereo unspecified) | -7.25
CCN(CC)C(=O)CNS(=O)(=O)c1cc(Br)ccc1F | -45.9
CC(CS(C)(=O)=O)NCc1cc(Cl)ccc1F (stereo unspecified) | -46.6
Cc1ccc(C(=O)NC(CN2CCCC2=O)c2ccccc2)c(=O)[nH]1 (stereo unspecified) | -2.23
COc1cccc(CCNS(=O)(=O)c2ccc(NC(C)=O)cc2)c1 | 1.54
CNC(=O)C1Cn2ccnc2C2(CCN(C(=O)NC3CCCC3)CC2)O1 (stereo unspecified) | -104
CNC(=O)N1CC[C@@H]2CN(Cc3ccccc3)S(=O)(=O)[C@@H]2CC1 | -96.6
Cn1cc(C[C@H]2[C@H](O)CCN2Cc2ccc3c(c2)OCO3)cn1 | -80.5
Cc1nnc([C@@H]2CC[C@@H]3[C@@H](CCN3S(=O)(=O)C3CC3)O2)o1 | -77

SMILES | cytotoxicity at 10 µM [%]
CCC1COC2(CCN(C(=O)c3ccco3)CC2)C1 (stereo unspecified) | -65.4
O=C(c1cnccn1)N1CC[C@H]2[C@@H]1CCC(=O)N2c1cccnc1 | -81.6
COc1cc(N2CC[C@H](O)[C@@H]2Cc2cnn(C)c2)ncn1 | 1.72
Cc1nc(CN(C)Cc2nc(-c3ccncc3)no2)co1 | -0.187
COC(=O)c1ccc2ccn(CC3COCCO3)c(=O)c2c1 (stereo unspecified) | 3.26
Cc1ccccc1N1CCCN(C(=O)CN2C(=O)OC[C@@H]2C(C)C)CC1 | 4.02
CCC[C@@H]1CN(Cc2nnc(-c3cccnc3)o2)C[C@H]1NC(C)=O | -4.89
O=C(c1cc(Cl)ccc1OC1CCN(C2CCCC2)CC1)N1CCCO1 | -2.54
Cc1[nH]ccc1C(=O)N1CCC2(CC1)c1nc[nH]c1CCN2S(C)(=O)=O | 6.63
Cc1c(-c2ccccc2)ncn1CCCNc1cccnc1 | 2.06
CCCSc1ncc(C2CC(=O)NCc3nc4ccccn4c32)cn1 (stereo unspecified) | -6.53
CCOC(=O)N1CCN(C(=O)C2Cc3ccccc3CN2C)CC1 (stereo unspecified) | -19.2
CCc1nc(CCn2cc(-c3nccn3C)nn2)no1 | -55.3
Cc1ccc2oc(=O)n(CC(=O)N3CCC4(CC3)CN(C)C(=O)O4)c2c1 | -13.8
CC(C(=O)N1CCC(c2[nH]ncc2-c2ccccc2)CC1)n1cncn1 (stereo unspecified) | -0.815
N[C@@H]1CC[C@@H]1NC(=O)c1ccccc1OC(F)(F)C(F)F | 1.5
CC(C)(C(=O)N1CCCC(OCc2cccnc2)C1)n1cccc1 (stereo unspecified) | -4.06
Cc1ccc(S(N)(=O)=O)cc1C(=O)N1C[C@@H](CN(C)C)[C@@H](CO)C1 | -0.187
COc1ccc(CN2CC3(CCNCC3)CCC2=O)c(F)c1F | 10.9
Cc1ccc(F)c(OC2(C(=O)O)CCN(C(=O)c3ccncc3)CC2)c1 | 5.03
CN(C)c1ccc(C(=O)N2C[C@@H](CN3CCCCC3)[C@@H](CO)C2)cc1 | -1.72

SMILES | cytotoxicity at 10 µM [%]
CCN(c1ccc(C(=O)N2CCC(C)CC2)cc1)S(=O)(=O)CC | 7.36
CCC(=O)N1CCC(Cc2nccnc2Nc2ccccn2)CC1 | 5.82
Fc1ccc(CN2CCCC2c2cncc(-n3ccnc3)n2)cc1 (stereo unspecified) | 5.82
CC1CN(CC(=O)NCc2ccccc2)CCN1Cc1nccn1C (stereo unspecified) | -16.2
Cc1cc(C(=O)NCc2ccc(N3CCN(C)CC3)nc2)c(C)s1 | -8.74
COCc1ccccc1CNc1nnc(C)c(C)c1C#N | -2.48
CC1COCCN1Cc1nc(-c2cccs2)no1 (stereo unspecified) | -7.79
OC(COc1ccc(F)cc1)CN1CCC(Cn2cccn2)CC1 (stereo unspecified) | -9.07
CCn1cnnc1CNC(=O)N1CCC(Cc2cccnc2)CC1 | 4.38
CN(C)CC1COCCN1C(=O)c1ccccc1C(=O)c1ccccc1 (stereo unspecified) | 1.12
Cc1ccc(C(=O)N2CC[C@H]3[C@@H]2CCC(=O)N3c2cccnc2)o1 | -106
COc1ccc(CN2C[C@@H]3OCCN(C)[C@@H]3C2)cc1 | -74.8
O=C1[C@H]2CN(Cc3ccc(F)cc3)C[C@H]2CN1c1ccsc1 | -87.8
Cc1cccc(CN2CCC3(CCC(CC(=O)N(C)C)CC3)CC2)n1 | -113
Cc1ccc(CN2CC[C@@H](O)[C@@H]2Cc2cnn(C)c2)o1 | -71
Cc1nc(CNC(C)c2cccc(N3CCCC3=O)c2)cs1 (stereo unspecified) | 5.01
N#Cc1cccc(CN2CC[C@@H]3[C@@H]2CC(=O)N3Cc2cccnc2)c1 | 5.2
CSc1ncccc1C(=O)N1C[C@@H]2CC[C@H]1CN(CC(=O)N(C)C)C2 | 2.9
